Here are results for 33 compounds from ChEMBL document CHEMBL4382256, “Design and Synthesis of Marine Phidianidine Derivatives as Potential Immunosuppressive Agents” (J Med Chem, 2018).

Activity calls are given as the source filed them. The calls are words filed in the database; no cut-off is given here. Some results are limits rather than exact numbers.

For orientation: CC50 means the concentration that lowers cell viability or growth by half. High values mean lower toxicity to the cells, low ones greater toxicity to the cells. One may read the IC50 as the concentration that gives 50% inhibition.

Series [1] can be described thus: Cytotoxicity against BALB/c mouse splenocytes after 48 hrs by CCK-8 assay. Format: cell-based, Splenocyte. The procedure, abridged:
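Fresh female BALB/c splenocytes (1×10^6 cells), RBC-depleted with ammonium chloride, cultured in triplicate in RPMI 1640/10% FBS with penicillin/streptomycin at 37 °C, 5% CO2 for 48 h with or without compound (DMSO stock diluted in medium). CCK-8 added, 6-8 h further incubation, absorbance 450 nm (570 nm calibration). CC50 from log(inhibitor) vs normalized response non-linear fit.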
For orientation: Tetrazolium assays rely on reduction of a dye to a coloured formazan, in cell work by metabolically active cells.

Series [2] deals with Splenocyte. The series can be described thus: Immunosuppressive activity in BALB/c mouse splenocytes assessed as inhibition of concanavalin A stimulated T-cell proliferation by measuring [3H]-thymidine uptake preincubated for 48 hrs followed by concanavalin A stimulation and [3H]-thymidine addition for 8 hrs measured after 48 hrs by beta-scintillation counting analysis. Format: functional, cell-based. The procedure, abridged: (§1)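 Female BALB/c splenocytes (5×10^5 cells), triplicate, with or without compound, stimulated with Con A 5 μg/ml (T cells) or LPS (E. coli 055:B5) 10 μg/ml (B cells). Culture 48 h at 37 °C, 5% CO2. Pulsed 8 h with 0.5 μCi/well [3H]thymidine, harvested to glass fiber filters, beta scintillation counted. IC50 from log(inhibitor) vs normalized response non-linear fit.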

The subject of series [3] is Splenocyte. Briefly: Immunosuppressive activity in BALB/c mouse splenocytes assessed as inhibition of LPS-stimulated B-cell proliferation by measuring [3H]-thymidine uptake preincubated for 48 hrs followed by LPS stimulation and [3H]-thymidine addition for 8 hrs measured after 48 hrs by beta-scintillation counting analysis. It counts as functional, cell-based. The procedure, abridged: as §1

Series [4] deals with Splenocyte. The series can be described thus: Immunosuppressive activity in BALB/c mouse splenocytes assessed as inhibition of concanavalin A stimulated T-cell proliferation by measuring [3H]-thymidine uptake at 50 uM preincubated for 48 hrs followed by concanavalin A stimulation and [3H]-thymidine addition for 8 hrs measured after 48 hrs by beta-scintillation counting analysis. It counts as functional, cell-based. A digest of the protocol:
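Female BALB/c splenocytes (5×10^5 cells), triplicate, compound at 50 μM, Con A 5 μg/ml stimulation, 48 h at 37 °C, 5% CO2. Pulsed 8 h with 0.5 μCi/well [3H]thymidine, harvested to glass fiber filters, counted by beta scintillation.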

The compound `COc1cc(-c2noc(Cc3c[nH]c4ccccc34)n2)cc(OC)c1OC` yielded a CC50 at 48 h in series [1] of over 50 µM. For the same compound, the concentration for half-maximal inhibition (IC50) is over 50 µM in the series with Splenocyte [2] and 2.8 µM in the series with Splenocyte [3].
As for `COc1cc(-c2noc(-c3cccc(N)c3)n2)cc(OC)c1OC`, it took 8.2 µM to reach half-maximal cytotoxicity in series [1] (CC50 at 48 h). In addition, the concentration for half-maximal inhibition (IC50) in the series with Splenocyte [2] amounted to 7 µM; in the series with Splenocyte [3], 5.5 µM.
On the same counts, the results for `CCCCCCc1ccc(-c2nc(-c3cc(OC)c(OC)c(OC)c3)no2)cc1` are 25 µM, 23.8 µM and 22.9 µM.
For the compound `COc1cc(-c2noc(-c3ccccc3)n2)cc(OC)c1OC`, in series [1], the CC50 at 48 h was over 50 µM. Besides, the IC50 with Splenocyte [2] and in the series with Splenocyte [3] was over 50 µM in each case.
`COc1cc(-c2noc(C34CCC(N)(CC3)CC4)n2)cc(OC)c1OC` returned a CC50 at 48 h in series [1] of 25.8 µM. In addition, the 50% inhibitory concentration (IC50) in the series with Splenocyte [2] stood at 4.8 µM; in the series with Splenocyte [3] it was 4.1 µM.
For the compound `COc1cc(/C(N)=N/OC(=O)Cc2c[nH]c3ccccc23)cc(OC)c1OC`, the CC50 at 48 h in series [1] was determined as 37.3 µM. For the same compound, the values for the half-inhibitory concentration (IC50) in the series on Splenocyte [2] and in the series with Splenocyte [3] were 19.5 µM and 10.4 µM, respectively.
On the same counts, the results for `Fc1ccc(-c2noc(Cc3c[nH]c4ccccc34)n2)cc1` are 13.6 µM, 5.4 µM and 13.6 µM.
Turning to `N=C(N)NCCNc1noc(Cc2c[nH]c3ccccc23)n1`, the inhibition result in the series on Splenocyte [4] was “inactive”.
In series [1], `O=[N+]([O-])c1ccc(-c2noc(Cc3c[nH]c4ccccc34)n2)cc1` showed a cytotoxic concentration (CC50) at 48 h of over 50 µM. Besides, the 50% inhibitory concentration (IC50) in the series with Splenocyte [2] and with Splenocyte [3] was over 50 µM in each case.
Regarding `COc1ccc(Br)c(-c2nc(Cc3c[nH]c4ccccc34)no2)c1`, the CC50 at 48 h in series [1] was 33.6 µM. The IC50 in the series with Splenocyte [2] was 13.3 µM; in the series on Splenocyte [3] it was 6.9 µM.
On the same counts, the results for `COc1ccccc1-c1nc(Cc2c[nH]c3ccccc23)no1` are 42.2 µM, 16.7 µM and 11.1 µM.
On the same counts, the results for `CCCCc1ccc(-c2nc(-c3cc(OC)c(OC)c(OC)c3)no2)cc1` are 21.2 µM, over 50 µM and 36.2 µM.
Regarding `N=C(N)NCCCCNc1noc(Cc2c[nH]c3ccccc23)n1`, in the series with Splenocyte [4], the inhibition result is “inactive”.
For `N=C(N)NCCCCCNc1noc(Cc2c[nH]c3ccccc23)n1`, the inhibition result with Splenocyte [4] is “inactive”.
The compound `COc1ccc(-c2nc(Cc3c[nH]c4ccccc34)no2)c(OC)c1` came in with a CC50 at 48 h in series [1] of 9.3 µM. The IC50 with Splenocyte [2] is 8.6 µM; with Splenocyte [3], 4.7 µM.
On the same counts, the results for `c1ccc(-c2noc(Cc3c[nH]c4ccccc34)n2)cc1` are over 50 µM, over 50 µM and over 50 µM.
In series [1], `COc1ccc(OC)c(-c2nc(Cc3c[nH]c4ccccc34)no2)c1` registered a CC50 at 48 h of over 50 µM. The results for the IC50 with Splenocyte [2] and with Splenocyte [3] were over 50 µM and 8.4 µM, respectively.
In series [1], `CCCCc1ccc(-c2nc(Cc3c[nH]c4ccccc34)no2)cc1` displayed a CC50 at 48 h of 8.2 µM. Besides, the IC50 turned out to be 11.2 µM in the series with Splenocyte [2] and 9.8 µM in the series with Splenocyte [3].
As to `CCCCc1nc(Cc2c[nH]c3ccccc23)no1`, the cytotoxic concentration (CC50) at 48 h in series [1] is over 50 µM. The IC50 with Splenocyte [2] and in the series with Splenocyte [3] was over 50 µM in each case.
In the case of `COc1cc(-c2noc(-c3cc(OC)c(OC)c(OC)c3)n2)cc(OC)c1OC`, in series [1], the CC50 at 48 h was over 50 µM. Also, the 50% inhibitory concentration (IC50) in the series on Splenocyte [2] was 5.5 µM; in the series with Splenocyte [3], over 50 µM.
In turn, `COc1cc(-c2noc(-c3ccc(NC(=O)OC(C)(C)C)cc3)n2)cc(OC)c1OC` showed a CC50 at 48 h in series [1] of 9.2 µM. For the same compound, the half-inhibitory concentration (IC50) stood at 1.6 µM in the series on Splenocyte [2] and 2.2 µM in the series with Splenocyte [3].
Compound `COc1cc(C(=O)O/N=C(\N)Cc2c[nH]c3ccccc23)cc(OC)c1OC` returned a cytotoxic concentration (CC50) at 48 h in series [1] of 10.1 µM. Besides, the concentration for half-maximal inhibition (IC50) with Splenocyte [2] stood at 11.9 µM; with Splenocyte [3] it was 6.8 µM.
Consider `Fc1ccc(-c2nc(Cc3c[nH]c4ccccc34)no2)c(C(F)(F)F)c1`, for which the midpoint of cytotoxicity in series [1], the CC50 at 48 h, lay at 40.6 µM. In addition, the figures for the half-inhibitory concentration (IC50) in the series with Splenocyte [2] and in the series on Splenocyte [3] were 15.7 µM and 9.7 µM, respectively.
On the same counts, the results for `COc1cc(-c2noc(C3CC4(C3)CC(F)(F)C4)n2)cc(OC)c1OC` are 28.5 µM, 5.2 µM and 5.6 µM.
For the compound `COc1cc(-c2noc(C34CC5CC(CC(C5)C3)C4)n2)cc(OC)c1OC`, it took 26.5 µM to reach half-maximal cytotoxicity in series [1] (CC50 at 48 h). In addition, the figures for the half-inhibitory concentration (IC50) with Splenocyte [2] and in the series on Splenocyte [3] were 2.7 µM and 18.8 µM, respectively.
`COc1cccc(-c2nc(Cc3c[nH]c4ccccc34)no2)c1` had a half-maximal cytotoxic concentration (CC50) at 48 h in series [1] of 18.4 µM. Moreover, the half-maximal inhibitory concentration (IC50) in the series on Splenocyte [2] worked out at 18.5 µM; in the series with Splenocyte [3], 11.1 µM.
In the case of `Fc1ccccc1-c1nc(Cc2c[nH]c3ccccc23)no1`, in series [1], the CC50 at 48 h is over 50 µM. In addition, the IC50 with Splenocyte [2] and in the series with Splenocyte [3] was over 50 µM throughout.
Compound `Clc1ccc(-c2noc(Cc3c[nH]c4ccccc34)n2)cc1` showed a half-maximal cytotoxic concentration (CC50) at 48 h in series [1] of 42.8 µM. Also, the 50% inhibitory concentration (IC50) with Splenocyte [2] is 22.6 µM; with Splenocyte [3], over 50 µM.
With `COc1ccc(-c2nc(Cc3c[nH]c4ccccc34)no2)cc1`, in series [1], the cytotoxic concentration (CC50) at 48 h is over 50 µM. Moreover, the half-inhibitory concentration (IC50) with Splenocyte [2] and in the series on Splenocyte [3] was over 50 µM in each case.
In series [1], `COc1cc(-c2noc(C34CCC(NC(=O)OC(C)(C)C)(CC3)CC4)n2)cc(OC)c1OC` gave a 50% cytotoxic concentration (CC50) at 48 h of 12.7 µM. Further, the IC50 with Splenocyte [2] was found to be 2.5 µM; in the series with Splenocyte [3], 3.6 µM.
Consider `CCc1ccc(-c2noc(Cc3c[nH]c4ccccc34)n2)cc1`, for which the CC50 at 48 h in series [1] was found to be 24.4 µM. For the same compound, the IC50 amounted to 7.5 µM in the series with Splenocyte [2] and 13.9 µM in the series with Splenocyte [3].
`CCc1ccc(-c2nc(-c3cc(OC)c(OC)c(OC)c3)no2)cc1`: in series [1], the CC50 at 48 h is 31.3 µM. In addition, the 50% inhibitory concentration (IC50) in the series with Splenocyte [2] and in the series with Splenocyte [3] was over 50 µM in each case.
In series [1], `COc1cc(OC)cc(-c2nc(Cc3c[nH]c4ccccc34)no2)c1` displayed a CC50 at 48 h of over 50 µM. Besides, the IC50 in the series with Splenocyte [2] was over 50 µM; with Splenocyte [3], 13.9 µM.
